We go through two compounds from ChEMBL document CHEMBL2321834 (J Med Chem, 2013).

Molecules are shown by their SMILES.

Assay [1] addresses T1, Estradiol 17-beta-dehydrogenase 2 (Mus musculus) (UniProt P51658).
T1 sequence (whole entry): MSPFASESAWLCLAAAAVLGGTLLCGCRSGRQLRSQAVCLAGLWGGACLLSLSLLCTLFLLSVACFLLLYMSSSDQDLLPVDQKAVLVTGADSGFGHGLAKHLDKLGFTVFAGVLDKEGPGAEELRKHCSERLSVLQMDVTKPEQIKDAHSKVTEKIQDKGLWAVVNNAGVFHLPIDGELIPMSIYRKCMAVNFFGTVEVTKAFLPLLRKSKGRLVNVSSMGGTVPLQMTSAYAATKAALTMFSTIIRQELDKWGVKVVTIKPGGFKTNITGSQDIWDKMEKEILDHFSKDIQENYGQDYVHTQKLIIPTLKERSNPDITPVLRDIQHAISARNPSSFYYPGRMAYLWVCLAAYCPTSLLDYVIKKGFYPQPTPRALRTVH
In words: Inhibition of 17beta-HSD2 in mouse liver microsomal fraction assessed as inhibition of [3H]E2 conversion to E1 at 1 uM by scintillation counting analysis. The class given is microsomes. Summed up: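 Cell-free assay measuring percent inhibition of the E2-to-E1 transformation. Enzyme source was the microsomal fraction of rat or mouse liver, or of Callithrix jacchus placenta for the marmoset.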

Assay [2] has as its target T2, 11-beta-hydroxysteroid dehydrogenase type 2 (Homo sapiens) (UniProt P80365).
T2 sequence (whole entry): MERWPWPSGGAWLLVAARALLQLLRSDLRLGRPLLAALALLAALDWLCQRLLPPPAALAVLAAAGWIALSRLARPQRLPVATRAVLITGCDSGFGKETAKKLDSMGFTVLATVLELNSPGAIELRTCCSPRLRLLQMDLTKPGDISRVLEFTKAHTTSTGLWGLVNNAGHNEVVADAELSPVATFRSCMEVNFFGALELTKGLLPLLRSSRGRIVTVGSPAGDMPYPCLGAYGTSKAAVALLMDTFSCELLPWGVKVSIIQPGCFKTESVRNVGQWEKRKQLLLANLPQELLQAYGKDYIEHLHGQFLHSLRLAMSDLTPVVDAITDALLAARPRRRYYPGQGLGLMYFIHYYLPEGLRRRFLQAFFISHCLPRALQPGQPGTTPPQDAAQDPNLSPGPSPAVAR
In words: Inhibition of human recombinant 11beta-HSD2 expressed in HEK293 cell using [1,2,6,7-3H]cortisol as substrate at 2 uM after 10 mins by scintillation counting analysis. The class given is cell-based. Summed up: (§1)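 Recombinant human 11β-HSD1 or 11β-HSD2 stably transfected in HEK-293 cells, following a previously described procedure.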

The target in assay [3] is T3, 11-beta-hydroxysteroid dehydrogenase 1 (Homo sapiens, UniProt P28845). In words: Inhibition of human recombinant 11beta-HSD1 expressed in HEK293 cell using [1,2-3H]Cortisone as substrate at 2 uM after 10 mins by scintillation counting analysis. The class given is cell-based. In a few lines:
as §1
Target sequence in this assay (P28845 whole entry, looked up): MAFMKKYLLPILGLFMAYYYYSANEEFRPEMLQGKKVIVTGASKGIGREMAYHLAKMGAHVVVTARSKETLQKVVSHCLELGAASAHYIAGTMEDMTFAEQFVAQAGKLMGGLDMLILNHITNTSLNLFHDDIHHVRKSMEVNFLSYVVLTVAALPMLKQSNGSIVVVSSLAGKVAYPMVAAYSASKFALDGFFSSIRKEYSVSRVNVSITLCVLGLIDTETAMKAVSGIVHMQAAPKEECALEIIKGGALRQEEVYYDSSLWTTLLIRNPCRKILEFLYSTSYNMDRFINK

For assay [4], the target named is T4, 17-beta-hydroxysteroid dehydrogenase type 2 (Homo sapiens, UniProt P37059).
T4 sequence (P37059 whole entry): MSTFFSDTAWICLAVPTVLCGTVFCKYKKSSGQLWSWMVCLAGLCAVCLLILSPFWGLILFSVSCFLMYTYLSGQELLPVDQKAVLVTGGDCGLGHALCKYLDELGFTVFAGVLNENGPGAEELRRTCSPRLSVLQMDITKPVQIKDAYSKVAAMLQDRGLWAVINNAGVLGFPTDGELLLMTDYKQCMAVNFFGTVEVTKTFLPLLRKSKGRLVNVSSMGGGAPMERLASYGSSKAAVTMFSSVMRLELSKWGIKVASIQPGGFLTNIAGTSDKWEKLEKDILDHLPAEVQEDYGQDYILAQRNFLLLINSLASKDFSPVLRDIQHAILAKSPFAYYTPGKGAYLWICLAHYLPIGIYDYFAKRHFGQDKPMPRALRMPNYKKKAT
Nature of the assay: Inhibition of 17beta-HSD2 in human MDA-MB-231 cells using [3H]E2 as substrate after 6 hrs by HPLC analysis. The class given is cell-based.

Assay [5] addresses Estrogen receptor beta (Homo sapiens) (UniProt Q92731). Nature of the assay: Displacement of [3H]E2 from human recombinant ERbeta after 1 hr by scintillation counting analysis relative to E2. Summed up: (§2)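 Competitive binding assay against ERα and ERβ, with E2 as internal reference.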
(In a radioligand displacement assay an active substance lowers the binding of a labelled ligand.)

Assay [6] addresses T5, Estrogen receptor (Homo sapiens) (UniProt P03372).
T5 sequence (whole entry): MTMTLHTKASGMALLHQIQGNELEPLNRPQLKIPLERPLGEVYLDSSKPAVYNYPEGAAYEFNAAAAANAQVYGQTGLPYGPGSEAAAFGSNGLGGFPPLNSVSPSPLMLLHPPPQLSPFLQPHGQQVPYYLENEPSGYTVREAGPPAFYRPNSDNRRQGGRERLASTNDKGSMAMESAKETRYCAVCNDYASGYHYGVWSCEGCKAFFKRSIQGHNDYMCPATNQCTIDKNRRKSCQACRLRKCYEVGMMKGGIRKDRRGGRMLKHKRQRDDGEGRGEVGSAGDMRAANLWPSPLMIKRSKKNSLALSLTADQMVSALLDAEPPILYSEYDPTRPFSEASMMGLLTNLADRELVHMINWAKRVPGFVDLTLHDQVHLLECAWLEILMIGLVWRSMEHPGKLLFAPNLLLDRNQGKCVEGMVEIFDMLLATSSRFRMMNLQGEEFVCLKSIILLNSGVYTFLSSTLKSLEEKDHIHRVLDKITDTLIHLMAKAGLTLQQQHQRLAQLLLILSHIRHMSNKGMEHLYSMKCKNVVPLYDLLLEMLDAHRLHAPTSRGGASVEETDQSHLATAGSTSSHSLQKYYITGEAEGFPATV
In words: Displacement of [3H]E2 from human recombinant ERalpha after 1 hr by scintillation counting analysis relative to E2. In a few lines: as §2

Assay [7] deals with T3, 11-beta-hydroxysteroid dehydrogenase 1. In words: Inhibition of human recombinant 11beta-HSD1 expressed in HEK293 cell using [1,2-3H]Cortisone as substrate after 10 mins by scintillation counting analysis. The class given is cell-based.
Target sequence in this assay (P28845 whole entry): as the sequence (P28845 whole entry, looked up) above
The species entered for the next assay is Homo sapiens. Nature of the assay: Selectivity ratio of IC50 for 17beta-HSD1 in human placental microsomal fraction to IC50 for 17beta-HSD2 in human placental microsomal fraction. To be noted: Microsome. The class given is microsomes.

Sequence of Estrogen receptor beta (Homo sapiens) (Q92731 whole entry): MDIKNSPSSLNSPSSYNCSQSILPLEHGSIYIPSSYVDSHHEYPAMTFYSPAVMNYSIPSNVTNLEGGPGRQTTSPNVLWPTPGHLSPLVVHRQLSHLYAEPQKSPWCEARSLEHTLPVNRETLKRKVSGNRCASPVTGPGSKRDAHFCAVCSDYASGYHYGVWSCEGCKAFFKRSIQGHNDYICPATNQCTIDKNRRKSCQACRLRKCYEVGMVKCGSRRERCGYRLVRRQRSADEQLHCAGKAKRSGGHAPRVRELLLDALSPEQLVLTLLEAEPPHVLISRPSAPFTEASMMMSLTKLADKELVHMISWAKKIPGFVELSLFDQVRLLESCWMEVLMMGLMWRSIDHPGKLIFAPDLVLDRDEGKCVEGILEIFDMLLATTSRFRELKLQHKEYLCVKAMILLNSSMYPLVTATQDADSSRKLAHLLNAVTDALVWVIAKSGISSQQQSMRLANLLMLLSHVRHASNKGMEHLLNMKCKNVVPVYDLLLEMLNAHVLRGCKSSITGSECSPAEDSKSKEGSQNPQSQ

For the compound `COc1cccc(N(C)C(=O)c2ccc(-c3cccc(OC)c3F)s2)c1`, the inhibition in assay [1] came to 26%; in assay [2], 8%; in assay [3], 9%. In addition, it took 105 nM to reach half-maximal inhibition in assay [4] (IC50). Besides, the RBA in assay [5] and in assay [6] was below 0.1% throughout.

On to `COc1cccc(-c2ccc(C(=O)N(C)Cc3cccc(O)c3)s2)c1F`, for which the inhibition in assay [1] stood at 65%; in assay [2] it was 10%; in assay [3], 68%. The half-maximal inhibitory concentration (IC50) in assay [7] is 1000 nM. The Ratio IC50 in the assay filed under Homo sapiens amounted to 73.

As usually defined, the inhibition is the percentage by which the read-out fell short of the control. For orientation: IC50 means the concentration that gives 50% inhibition.
